Experimental data: ChEMBL document CHEMBL1129623, “Effects of multidrug resistance (MDR1) P-glycoprotein expression levels and coordination metal on the cytotoxic potency of multidentate (N4O2) (ethylenediamine)bis[propyl(R-benzylimino)]metal(III) cations” (1996)
Active and inactive are the calls of the source. The calls are words filed in the database; no cut-off is given here.

Legend:
[1] = tested on: KB; assay: Compound was tested for dependency on R-ENBPI Fe(III) complex in multi drug resistant (KB-8-5) cells; NA=not applicable; format: functional, cell-based; details: Homo sapiens
Summary of the method: (§1)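 KB-8-5 multidrug-resistant cells were kept drug-free for 96 h, then plated at 5000/well in 5% FBS medium and allowed 4 h to recover. Complexes were added in triplicate up to 100 μM for 72 h at 37 °C. Survival was read by SRB staining (490–450 nm) relative to vehicle. LC50 came from a sigmoid fit with Smin fixed at zero, giving CV% and dependency statistics.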

[2] = tested on: KB 3-1; assay: Compound was tested for cytotoxic lethal concentration on R-ENBPI Al(III) complexs in human drug sensitive (KB-3-1)cells. parentheses value indicates SEM; format: functional; details: read-out: LC50 (the source's name)
Summary of the method: (§2)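 Parental KB-3-1 human epidermal carcinoma cells, no immunodetectable P-glycoprotein, 5000/well in 5% FBS medium, 4 h recovery. Complex was added in triplicate wells up to 100 μM, 72 h at 37 °C, 5% CO2. Cells were TCA-fixed and stained with 0.4% SRB, dye dissolved in 10 mM Tris, A490–450. LC50 was from a sigmoid fit of survival versus vehicle control, Smin constrained to zero.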

[3] = tested on: KB 3-1; assay: Compound was tested for cytotoxic lethal concentration on R-ENBPI In(III) complexs in human drug sensitive (KB-3-1)cells. parentheses value indicates SEM; format: functional; details: read-out: LC50 (the source's name); summary of the method: as §2
[4] = tested on: KB; assay: Compound was tested for cytotoxic lethal concentration on R-ENBPI In(III) complex in multi drug resistant (KB-8-5)cells.; format: functional; details: Homo sapiens, read-out: LC50 (the source's name)
Summary of the method: (§3)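 KB-8-5 cells are colchicine-selected and express modest MDR1 P-glycoprotein. They were kept in drug-free medium for 96 h, then plated at 5000/well in 5% FBS medium and allowed 4 h recovery. Complex was added in triplicate up to 100 μM, with 72 h at 37 °C, 5% CO2. Read-out was SRB staining after TCA fixation, A490–450. LC50 came from a sigmoid fit (Smin=0) of survival relative to vehicle. Values ≥100 μM were not fitted.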

[5] = tested on: KB; assay: Compound was tested for dependency on R-ENBPI In(III) complex in multi drug resistant (KB-8-5)cells.; format: functional, Homo sapiens; summary of the method: as §1
[6] = tested on: KB; assay: Compound was tested for coefficient of variation percent on R-ENBPI Al(III) complex in multi drug resistant (KB-8-5) cells; NA=not applicable; format: functional, cell-based; details: Homo sapiens; summary of the method: as §1
[7] = tested on: KB; assay: Compound was tested for cytotoxic lethal concentration on R-ENBPI Ga(III) complex in multi drug resistant (KB-8-5) cells; NA=not applicable; format: functional, cell-based; details: Homo sapiens; summary of the method: as §3
[8] = tested on: KB 3-1; assay: Compound was tested for dependency on R-ENBPI In(III) complexs in human drug sensitive (KB-3-1)cells.; format: functional
Summary of the method: (§4)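 KB-3-1 cells were plated at 5000/well in 5% FBS medium and allowed 4 h to recover. Complexes were added in triplicate at concentrations up to 100 μM, then incubated 72 h at 37 °C, 5% CO2. Cells were TCA-fixed and stained with SRB, read at 490–450 nm, and expressed as % of vehicle control. A sigmoid fit with Smin constrained to zero gave LC50 and fit dependencies.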

[9] = tested on: KB; assay: Compound was tested for cytotoxic lethal concentration on R-ENBPI Al(III) complex in multi drug resistant (KB-8-5)cells.; format: functional; details: Homo sapiens, read-out: LC50 (the source's name); summary of the method: as §3
[10] = tested on: KB 3-1; assay: Compound was tested for dependency on R-ENBPI Ga(III) complexs in human drug sensitive (KB-3-1)cells.; format: functional; summary of the method: as §4
[11] = tested on: KB 3-1; assay: (§5) Compound was tested for dependency on R-ENBPI Fe(III) complex in human drug sensitive (KB-3-1)cells.; format: functional; details: read-out: LC50 (the source's name)
Summary of the method: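 Parameter dependency from the sigmoid fit S={(Smax−Smin)/[1+(C/LC50)^γ]}+Smin of KB-3-1 SRB survival data: 72 h exposure, triplicate wells, up to 100 μM, Smin constrained to zero. It is used to judge overparameterization of the fitted curve.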

[12] = tested on: KB 3-1; assay: as §5; format: functional; summary of the method: as §4
[13] = tested on: KB; assay: Compound was tested for dependency on R-ENBPI Ga(III) complex in […] (KB-8-5) cells; NA=not applicable; format: functional, cell-based; summary of the method: as §1
[14] = tested on: KB; assay: Compound was tested for cytotoxic lethal concentration on R-ENBPI Fe(III) complex in multi drug resistant (KB-8-5) cells; NA=not applicable; format: functional, cell-based; details: Homo sapiens; summary of the method: as §3
[15] = tested on: KB; assay: Compound was tested for dependency on R-ENBPI Al(III) complex in multi drug resistant (KB-8-5) cells; NA=not applicable; format: functional, cell-based; details: Homo sapiens; summary of the method: as §1
[16] = tested on: KB; assay: Compound was tested for coefficient of variation percent on R-ENBPI Ga(III) complex in multi drug resistant (KB-8-5) cells; NA=not applicable; format: functional, cell-based; details: Homo sapiens; summary of the method: as §1
[17] = tested on: KB 3-1; assay: Compound was tested for dependency on R-ENBPI Al(III) complexs in human drug sensitive (KB-3-1)cells.; format: functional; summary of the method: as §4
[18] = tested on: KB; assay: Compound was tested for coefficient of variation percent on R-ENBPI Fe(III) complex in multi drug resistant (KB-8-5) cells; NA=not applicable; format: functional, cell-based; details: Homo sapiens; summary of the method: as §1
[19] = tested on: KB 3-1; assay: Compound was tested for cytotoxic lethal concentration on R-ENBPI […] complexs in human drug sensitive (KB-3-1)cells. parentheses value indicates SEM; format: functional; details: read-out: LC50 (the source's name); summary of the method: as §2
[20] = tested on: KB; assay: Compound was tested for dependency on R-ENBPI Al(III) complex in multi drug resistant (KB-8-5)cells.; format: functional, Homo sapiens; summary of the method: as §1
[21] = tested on: KB; assay: Compound was tested for dependency on R-ENBPI Ga(III) complex in […] (KB-8-5) cells.; format: functional; summary of the method: as §1
[22] = tested on: KB; assay: Compound was tested for cytotoxic lethal concentration on R-ENBPI Fe(III) complex in multi drug resistant (KB-8-5)cells.; format: functional; details: Homo sapiens, read-out: LC50 (the source's name); summary of the method: as §3
[23] = tested on: KB 3-1; assay: Compound was tested for cytotoxic lethal concentration on R-ENBPI […] complexs in human drug sensitive (KB-3-1)cells parentheses value indicates SEM; format: functional; details: read-out: LC50 (the source's name); summary of the method: as §2
[24] = tested on: KB; assay: Compound was tested for cytotoxic lethal concentration on R-ENBPI Ga(III) complex in multi drug resistant (KB-8-5)cells.; format: functional; details: Homo sapiens, read-out: LC50 (the source's name); summary of the method: as §3
[25] = tested on: KB 3-1; assay: Compound was tested for cytotoxic lethal concentration on R-ENBPI Al(III) complexs in human drug sensitive (KB-3-1)cells; format: functional; details: read-out: LC50 (the source's name); summary of the method: as §2

Structure (SMILES) | Dependency [1] | CC50 [3] [µM] | CC50 [4] [µM] | Dependency [5] | Dependency [8] | CC50 [9] [µM] | Dependency [10] | CC50 [11] [µM] | Dependency [12] | Dependency [17] | CV [18] | also measured
COc1cc(O)c(/C=N/CCCN2CCN(CCC/N=C/c3c(O)cc(OC)cc3OC)C2c2c(O)cc(OC)cc2OC)c(OC)c1 | inactive | 63.8 | 61.8 | 0.38 | 0.38 | > 100 | 0.34 | < 1.1 | 0.23 | 0.39 | inactive | CC50 [2]: < 1.4 µM; CV [6]: inactive; LC50 [7]: inactive; Dependency [13]: inactive; LC50 [14]: inactive; Dependency [15]: inactive; CV [16]: inactive; CC50 [19]: 3.7 µM
COc1cccc(/C=N/CCCN2CCN(CCC/N=C/c3cccc(OC)c3O)C2c2cccc(OC)c2O)c1O | inactive | 16.6 | 24.2 | 0.36 | 0.41 | < 27.5 | 0.45 | 9 | 0.68 | 0.46 | inactive | Dependency [20]: 0.33; Dependency [21]: 0.39; CC50 [22]: > 100 µM; CC50 [23]: < 42.6 µM; CC50 [24]: < 110 µM; CC50 [25]: 11.4 µM
